The list is not random: actives were taken first. Their share in the collection is about 1.6%.
S1P2 antag: antagonists of human S1P2 receptor; cell-based S1P2 antagonist assay, inhibition at 5 uM; inhibition, % at 5 µM; actives 0.21% (n = 97,000); AID 736; in the data active = inhibition above about 45%;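 note: CRE beta-lactamase reporter cells expressing human S1P2 stimulated with S1P; 0% = agonist at EC80 alone and 100% = agonist plus reference antagonist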
Target sequence (O95136 whole entry, looked up): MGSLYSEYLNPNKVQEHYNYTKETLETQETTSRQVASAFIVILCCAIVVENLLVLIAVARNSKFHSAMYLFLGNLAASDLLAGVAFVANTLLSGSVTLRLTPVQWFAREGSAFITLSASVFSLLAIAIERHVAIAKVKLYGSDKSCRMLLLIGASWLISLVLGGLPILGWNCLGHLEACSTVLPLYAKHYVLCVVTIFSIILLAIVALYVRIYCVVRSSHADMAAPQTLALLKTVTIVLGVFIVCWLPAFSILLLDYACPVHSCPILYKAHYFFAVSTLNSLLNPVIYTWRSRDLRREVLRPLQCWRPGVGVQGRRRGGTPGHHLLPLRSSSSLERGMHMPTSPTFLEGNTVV
S1P2 ag: activates the human S1P2 receptor; O95136; S1P2-expressing cell line, agonist reporter read-out; activation, % at 4.5 µM; actives 0.46% (n = 97,000); in the data active = activation above about 16%;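 note: 0% = vehicle low control and 100% = maximal reference agonist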
GALR2 blocker: blocks the human galanin receptor 2 | O43603 | GALR2-expressing cells, antagonist mode | inhibition, % at 4 µM | actives 0.39% (n = 140,000) | AID 828;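 note: cells stimulated with galanin 1-16 at roughly its EC80; 0% = agonist challenge control and 100% = basal control without agonist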
Target sequence (O43603 whole entry, looked up): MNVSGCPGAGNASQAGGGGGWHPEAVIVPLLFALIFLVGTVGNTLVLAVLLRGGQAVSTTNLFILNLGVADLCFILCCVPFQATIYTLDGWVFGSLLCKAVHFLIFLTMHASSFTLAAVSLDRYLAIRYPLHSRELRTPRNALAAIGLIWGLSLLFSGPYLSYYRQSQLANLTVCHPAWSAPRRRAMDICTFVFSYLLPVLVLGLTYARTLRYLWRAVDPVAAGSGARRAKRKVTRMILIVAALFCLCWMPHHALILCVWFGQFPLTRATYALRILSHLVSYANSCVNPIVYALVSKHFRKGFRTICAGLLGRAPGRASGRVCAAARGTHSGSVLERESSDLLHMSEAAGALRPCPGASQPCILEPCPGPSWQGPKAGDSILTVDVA
GALR2 ag: activates the human galanin receptor 2; actives 0.48% (n = 140,000); GALR2-expressing cells, agonist activation read-out; activation, % (no concentration beside the values); O43603; in the data active = activation above about 5%, passing the limit was not always enough;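 note: 0% = vehicle buffer wells and 100% = reference agonist at full effect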
HIV Rev-RRE inh: HIV Rev-RRE protein-RNA interaction inhibition | Rev peptide-RRE RNA binding, FRET | inhibition, % at 8 µM | actives 0.79% (n = 97,000) | AID 704;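 active = inhibition above the screen-wide mean plus 3 SD, cut at about 35% in these data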;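 note: 0% = median DMSO wells and 100% = median Neomycin B control wells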
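Test system: labelled RRE RNA duplex and labelled Rev peptide. Times: 5 min compound–RNA preincubation, then 15 min with peptide, 25 °C. Doses: single-dose 8 µM. Measured by: FRET, excitation 480 nm, emission 540 nm donor and 671 nm acceptor. Measure: % inhibition of FRET ratio versus controls.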
GALR2 ant conf: confirmation of human galanin receptor 2 (GALR2) antagonists; shares compounds with GALR2 blocker; GALR2-expressing cells, antagonist mode, inhibition; inhibition, % at 4 µM; actives 60% (n = 480); AID 866;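 note: cells stimulated with galanin at about its EC80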
BLA inh counter: inhibits beta-lactamase reporter in GALR2 antagonist counterscreen; shares compounds with GALR2 blocker; CHO NFAT-BLA reporter, beta-lactamase FRET, thapsigargin-stimulated; inhibition, % at 4.2 µM; actives 36% (n = 480);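 active = inhibition above the mean inhibition across tested compounds plus 3 SD, cut at about 27% in these data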;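 note: 0% = 500 nM thapsigargin stimulated wells and 100% = unstimulated BSA only wells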
* hit, by the source's call; nt = not tested or not shown; [ ] = another dose, or the depositor's remark. Cut-off read from the data, not from the text of the source, unless noted: active = inhibition above about 27%; inactive = the rest.

SMILES | S1P2 antag | S1P2 ag | GALR2 blocker | GALR2 ag | HIV Rev-RRE inh | GALR2 ant conf | BLA inh counter
CCC1(C)Cc2c(C#N)c(N)sc(=S)c2CO1 (stereo unspecified) | -11 | -1 | -14 | -3 | 14 | nt | nt
COC(=O)CCC(=O)NC(=S)Nc1sc(C)c(C)c1C(N)=O | nt | nt | 9 | 1 | nt | nt | nt
COc1ccc2c(c1)[nH]c1c(=O)n(Cc3ccco3)cnc12 | -26 | -6 | 11 | -3 | 5 | nt | nt
COc1cc(C(=O)O/N=C2\C=CC(=O)C(C)=C2)cc(OC)c1OC | 29 | -7 | 77* | -3 | 3 | 33* | 44*
N#C/C(=C\c1ccco1)C(=O)NCC1CCCO1 (stereo unspecified) | nt | nt | 2 | 0 | nt | nt | nt
O=C(NCc1ccccc1Cl)c1ccc2nc[nH]c2c1 | nt | nt | -4 | 1 | nt | nt | nt
CCOc1ccc(/C=C2/SC(=O)NC2=S)cc1 | nt | nt | -2 | 0 | nt | nt | nt
O=[N+]([O-])c1cc(-c2ncccn2)c([N+](=O)[O-])s1 | nt | nt | 45* | -1 | nt | 55* | 26
O=C(/C=C/c1ccccc1)Nc1ncn[nH]1 | 28 | -3 | 30* | -4 | 1 | 37* | 24
C=CCn1nc([N+](=O)[O-])nc1Sc1cccc2cccnc12 | nt | nt | 31* | -1 | nt | 27 | 11
CCN1CCc2c(sc(NC(=O)Nc3ccc(Cl)c(Cl)c3)c2C(N)=O)C1 | nt | nt | 27* | -1 | nt | 25 | 21
N#Cc1ccc(-c2ccc(OCC(=O)NCC(=O)Nc3ccc(F)c(F)c3F)cc2)cc1 | nt | nt | 11 | 2 | nt | nt | nt
Cc1nc2ccccn2c1C(=O)NNS(=O)(=O)c1ccc(C(C)(C)C)cc1 | nt | nt | 30* | -2 | nt | 20 | 10
COC(=O)CN1C(=O)C2(OCCCO2)c2ccccc21 | 16 | -2 | 4 | -1 | -5 | nt | nt
CCOC(=O)N1CCN(c2ncnc3c2[nH]c2ccc(F)cc23)CC1 | 58* | -7 | 38* | -2 | 5 | 47* | 4
CCC(C)NC(=O)CCSc1ccc(C)cc1 (stereo unspecified) | nt | nt | -4 | 0 | nt | nt | nt
CCN(CC)c1ccc(/C=N/Nc2nc3ccccc3[nH]2)c(O)c1 | 3 | 1 | 43* | 0 | -6 | 45* | 15
CCc1nc(SCCO)c2oc3ccccc3c2n1 | -32 | 2 | 5 | -2 | 5 | nt | nt
COc1cc(C(=O)NC(=S)Nc2ccc([N+](=O)[O-])cc2C)cc(OC)c1OC | nt | nt | 50* | -1 | nt | 7 | 4
CN1CCN(S(=O)(=O)c2cc([N+](=O)[O-])ccc2N/N=C/c2ccc(Cl)cc2)CC1 | nt | nt | 4 | 0 | nt | nt | nt
O=C(Cn1c(=O)c2sccc2n(Cc2cccc([N+](=O)[O-])c2)c1=O)NCCc1ccccc1 | nt | nt | 2 | -1 | nt | nt | nt
Oc1sc(C=Nc2ccc(F)cc2)c2ccccc12 | 27 | -7 | 39* | -2 | 109*[fluorescence artefact?] | 27* | 14
COc1ccc(OC)c(S(=O)(=O)N2CCCCCC2)c1 | nt | nt | 28* | -2 | nt | 2 | 0
COc1cc(/C=N\Nc2nc3ccccc3[nH]2)cc(OC)c1OC | -6 | 4 | 12 | -2 | 6 | nt | nt
CCOC(=O)C(C(=O)Nc1cccc(C)c1)C1CCCCC1 (stereo unspecified) | -20 | 1 | -13 | 1 | 9 | nt | nt
SMILES | S1P2 antag | S1P2 ag | GALR2 blocker | GALR2 ag | HIV Rev-RRE inh | GALR2 ant conf | BLA inh counter
Cc1cc([N+](=O)[O-])cnc1NC(C)c1ccccc1 (stereo unspecified) | 9 | -4 | -12 | -1 | -1 | nt | nt
Cc1nc(Cl)c(C(=O)NC(=O)NCc2ccccc2)c(C)c1Cl | nt | nt | -4 | -1 | nt | nt | nt
O=C(CSc1ccc(Cl)cc1)N1CCOCC1 | -5 | -5 | 29* | -2 | 9 | -2 | -4
COc1ccc(C(=O)N=c2c(C#N)cc3c(=O)n4cccc(C)c4nc3n2Cc2ccco2)cc1 | -12 | 1 | -8 | 3 | 17 | nt | nt
Nc1ccc2c(c1)C/C(=C/c1ccco1)C2=O | nt | nt | 29* | -2 | nt | 33* | 36*
N#CC(C#N)=C1C=CC=CN1/C(=C\c1ccccc1Cl)C(=O)c1ccccc1 | nt | nt | 73* | -2 | nt | 89* | 99*
Cc1cccc(NC(=O)c2ccccc2NC(=O)C2CCCCC2)c1C | -8 | -3 | 42* | -2 | 10 | 10 | 16
Cc1nc(C)c(-c2nnc(-c3ccc(C(C)(C)C)cc3)o2)cc1C(=O)NN | nt | nt | -6 | -1 | nt | nt | nt
O=C(N/N=C/c1cc2c3c(c1O)CCCN3CCC2)c1ccccc1O | nt | nt | 32* | -2 | nt | 35* | 24
COc1ccc(-c2cn3nc4c(nc3n2)CCCC4)cc1 | 5 | -6 | 31* | 0 | 98*[fluorescence artefact?] | 16 | 20
Cc1cccn2c(=O)c(C=NCc3ccccc3)c(NCCO)nc12 | 2 | -6 | -7 | 0 | 5 | nt | nt
Oc1sc(C=Nc2ccccc2)c2ccccc12 | 32 | -6 | 39* | -2 | 120*[fluorescence artefact?] | 30* | 28*
COc1cc(OC)cc(C(=O)Nn2c(C)nc3ccccc3c2=O)c1 | 23 | -8 | -4 | -2 | 8 | nt | nt
C=CCn1c(SCC(=O)NC(=O)c2cccc([N+](=O)[O-])c2)nnc1-c1ccccc1F | nt | nt | 3 | -1 | nt | nt | nt
Cc1cccc(NC2=Nc3ccccc3N3C2=Nc2c(c(C)nn2-c2ccccc2)C3c2ccc(O)c(O)c2)c1 (stereo unspecified) | 80* | -8 | 45* | 3 | 9 | 44* | 68*
CCOC(=O)N1C(=O)C2(CCCCC2)N(c2ccccc2Cl)C1=S | nt | nt | 12 | -2 | nt | nt | nt
O=C(Nc1ncc(Cc2ccc(SC(F)F)cc2)s1)c1ccc(OC(F)F)cc1 | nt | nt | 33* | 3 | nt | 8 | 27*
Clc1ccc2nc(N3CCNCC3)nc(-c3ccccc3)c2c1 | 2 | 59* | 35* | 24* | 0 | 30* | 50*
CN1C2C=C3C(C#N)=C(N)C(C#N)(C#N)[C@@H](c4cccs4)C3C1CC2 (stereo partly specified) | -2 | -1 | 2 | -3 | 16 | nt | nt
COc1ccc(OC)c(S(=O)(=O)N2CCN(C)CC2)c1 | nt | nt | 10 | -1 | nt | nt | nt
CCCCOc1ncnc2c1[nH]c1ccc(OCC)cc12 | -8 | -4 | 15 | -4 | -3 | nt | nt
Cc1c(Cl)c([N+](=O)[O-])nn1CC(=O)Nc1ccc2c(c1)OCO2 | nt | nt | 4 | -1 | nt | nt | nt
CC(CC(=O)c1cccs1)CC(=O)c1cccs1 | 15 | -9 | 33* | -4 | 2 | 9 | 5
CC(=O)Nc1cn(C(C)=O)c(C)n1 | nt | nt | 29* | -3 | nt | 14 | 6
Cc1ccnc(N2C(=O)c3cccc4c([N+](=O)[O-])ccc(c34)C2=O)c1 | 52* | 2 | 36* | 3 | 45* | 42* | 40*
CCOc1cnn(-c2cc(Oc3ccc(C)cc3)ncn2)c(=O)c1Cl | 1 | -6 | 28* | -1 | 1 | 3 | 10
O=C(OCn1ncc(Cl)c(Cl)c1=O)c1ccccc1Cl | 84* | -3 | 95* | -3 | 1 | 93* | 82*

High-throughput results (PubChem BioAssay)
